Reference: ChEMBL document CHEMBL2176935, “Discovery and lead optimization of a novel series of CC chemokine receptor 1 (CCR1)-selective piperidine antagonists via parallel synthesis” (J Med Chem, 2012)

The compounds below were run against T1, C-C chemokine receptor type 1 (Homo sapiens, UniProt P32246) (assay: Displacement of [125I]MIP-1alpha from CCR1 in human THP1 cells).
T1 sequence (P32246 whole entry): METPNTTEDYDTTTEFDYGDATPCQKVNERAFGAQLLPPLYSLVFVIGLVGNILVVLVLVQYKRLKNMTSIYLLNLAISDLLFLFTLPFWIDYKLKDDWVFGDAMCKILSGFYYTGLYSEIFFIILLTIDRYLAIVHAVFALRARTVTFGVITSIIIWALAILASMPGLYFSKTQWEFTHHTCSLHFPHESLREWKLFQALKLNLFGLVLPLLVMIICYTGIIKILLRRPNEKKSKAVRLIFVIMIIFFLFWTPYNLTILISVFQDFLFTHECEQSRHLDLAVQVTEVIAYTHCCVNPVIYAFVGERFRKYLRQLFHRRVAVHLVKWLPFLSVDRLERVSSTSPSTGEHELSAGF
Assay type: cell-based, THP-1
Method in brief: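 THP-1 cells, 1 × 105, mixed with WGA PS SPA beads in RPMI 1640 (no phenol red) with 50 mM HEPES, 5 mM MgCl2, 1 mM CaCl2, 0.1% BSA. Compound in 3-fold dilutions, 8 μM to 140 pM final. [125I]-MIP-1α at 0.1 nM final. Incubated 12 h at room temperature, imaged by LEADseeker. Duplicates; IC50 from four-parameter logistic fit after nonspecific correction.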

| SMILES | IC50 [nM] |
| --- | --- |
| CC(C)[C@@H](NC(=O)Cc1cccc(Cl)c1)C(=O)N1CCC(c2ccc(Cl)cc2)CC1 | 45 |
| CC(C)[C@@H](NC(=O)Cc1cccc(F)c1)C(=O)N1CCC(c2ccc(Cl)cc2)CC1 | 44 |
| CC(C)[C@@H](NC(=O)Cc1ccc(Cl)cc1)C(=O)N1CCC(c2ccc(Cl)cc2)CC1 | 115 |
| Cc1ccc(CC(=O)N[C@@H](C(=O)N2CCC(c3ccc(Cl)cc3)CC2)C(C)C)cc1 | 140 |
| Cc1ccccc1CCC(=O)N[C@@H](C(=O)N1CCC(c2ccc(Cl)cc2)CC1)C(C)C | 19 |
| Cc1cccc(CCC(=O)N[C@@H](C(=O)N2CCC(c3ccc(Cl)cc3)CC2)C(C)C)c1 | 22 |
| CC(C)[C@@H](NC(=O)CCc1ccccc1F)C(=O)N1CCC(c2ccc(Cl)cc2)CC1 | 18 |
| CC(C)[C@@H](NC(=O)CCc1ccc(F)cc1)C(=O)N1CCC(c2ccc(Cl)cc2)CC1 | 70 |
| Cc1ccc(CCC(=O)N[C@@H](C(=O)N2CCC(c3ccc(Cl)cc3)CC2)C(C)C)cc1 | 105 |
| O=C(N[C@@H](C(=O)N1CCC(c2ccc(Cl)cc2)CC1)C1CCCCC1)c1ccccc1 | 121 |
| CC[C@@H](NC(=O)Cc1ccccc1)C(=O)N1CCC(c2ccc(Cl)cc2)CC1 | 50 |
| CC[C@@H](C)[C@@H](NC(=O)Cc1ccccc1)C(=O)N1CCC(c2ccc(Cl)cc2)CC1 | 38 |
| CC[C@@H](NC(=O)CCc1ccccc1)C(=O)N1CCC(c2ccc(Cl)cc2)CC1 | 85 |
| CC[C@@H](C)[C@@H](NC(=O)CCc1ccccc1)C(=O)N1CCC(c2ccc(Cl)cc2)CC1 | 66 |
| CC(C)[C@@H](NC(=O)C1CCCC1)C(=O)N1CCC(c2ccc(Cl)cc2)CC1 | 70 |
| CC(C)CCC(=O)N[C@@H](C(=O)N1CCC(c2ccc(Cl)cc2)CC1)C(C)C | 26 |
| CC(C)[C@@H](NC(=O)CC1CC1)C(=O)N1CCC(c2ccc(Cl)cc2)CC1 | 46 |
| CC(C)[C@@H](NC(=O)CC1CCCC1)C(=O)N1CCC(c2ccc(Cl)cc2)CC1 | 20 |
| CC(C)[C@@H](NC(=O)CC1CCCCC1)C(=O)N1CCC(c2ccc(Cl)cc2)CC1 | 8 |
| Cc1cccc(C(=O)N[C@@H](C(=O)N2CCC(c3ccc(Cl)cc3)CC2)C(C)C)c1C | 100 |
| Cc1cccc(C)c1C(=O)N[C@@H](C(=O)N1CCC(c2ccc(Cl)cc2)CC1)C(C)C | 177 |
| CC(C)[C@@H](NC(=O)CCCc1ccccc1)C(=O)N1CCC(c2ccc(Cl)cc2)CC1 | 95 |
| CC(C)C(NC(=O)Oc1ccccc1)C(=O)N1CCC(c2ccc(Cl)cc2)CC1 (stereo not given) | 265 |
| CC(C)C(NS(=O)(=O)Cc1ccccc1)C(=O)N1CCC(c2ccc(Cl)cc2)CC1 (stereo not given) | 303 |

| SMILES | IC50 [nM] |
| --- | --- |
| CC(C)[C@@H](NC(=O)NCCc1ccccc1)C(=O)N1CCC(c2ccc(Cl)cc2)CC1 | 543 |
| CC[C@@H](NC(=O)CC(C)C)C(=O)N1CCC(c2ccc(Cl)cc2)CC1 | 152 |
| CC(C)CC(=O)N[C@@H](C(=O)N1CCC(c2ccc(Cl)cc2)CC1)C(C)C | 32 |
| CC[C@@H](C)[C@@H](NC(=O)CC(C)C)C(=O)N1CCC(c2ccc(Cl)cc2)CC1 | 34 |
| CC[C@@H](NC(=O)c1ccccc1)C(=O)N1CCC(c2ccc(Cl)cc2)CC1 | 121 |
| CC(C)C(NC(=O)OCc1ccccc1)C(=O)N1CCC(O)(c2ccc(Cl)cc2)CC1 (stereo not given) | 854 |
| CC(C)C(NC(=O)c1ccccc1)C(=O)N1CCC(O)(c2ccc(F)cc2)CC1 (stereo not given) | 933 |
| CC(C)C(NC(=O)c1ccccc1)C(=O)N1CCC(O)(c2ccc(Br)cc2)CC1 (stereo not given) | 172 |
| CC(C)C(NC(=O)c1ccccc1)C(=O)N1CC=C(c2ccc(Cl)cc2)CC1 (stereo not given) | 185 |
| CC(C)C(NC(=O)c1ccccc1)C(=O)N1CCN(c2ccc(Cl)cc2)CC1 (stereo not given) | 525 |
| CC(C)C(NC(=O)c1ccccc1)C(=O)N1CCN(c2ccc(Cl)c(Cl)c2)CC1 (stereo not given) | 375 |
| CC(C)C(=O)NC(C(=O)N1CCC(c2ccc(Cl)cc2)CC1)C(C)C (stereo not given) | 388 |
| CC(C)CC(NC(=O)c1ccccc1)C(=O)N1CCC(c2ccc(Cl)cc2)CC1 (stereo not given) | 130 |
| CC(C)(C)C(NC(=O)c1ccccc1)C(=O)N1CCC(c2ccc(Cl)cc2)CC1 (stereo not given) | 259 |
| Cc1ccccc1C(=O)NC(CC(C)C)C(=O)N1CCC(c2ccc(Cl)cc2)CC1 (stereo not given) | 88 |
| Cc1ccccc1C(=O)NC(C(=O)N1CCC(c2ccc(Cl)cc2)CC1)C(C)(C)C (stereo not given) | 262 |
| CC(O)C(NC(=O)c1ccccc1)C(=O)N1CCC(O)(c2ccc(Cl)cc2)CC1 (stereo not given) | 2830 |
| C/C=C(/NC(=O)c1ccccc1)C(=O)N1CCC(O)(c2ccc(Cl)cc2)CC1 | 370 |
| CC(C)C(NC(=O)c1ccccc1)C(=O)N1CCC(O)(c2ccc(Cl)cc2)CC1 (stereo not given) | 180 |
| CCCC(NC(=O)c1ccccc1)C(=O)N1CCC(O)(c2ccc(Cl)cc2)CC1 (stereo not given) | 521 |
| CC(C)CC(NC(=O)c1ccccc1)C(=O)N1CCC(O)(c2ccc(Cl)cc2)CC1 (stereo not given) | 324 |
| CSCCC(NC(=O)c1ccccc1)C(=O)N1CCC(O)(c2ccc(Cl)cc2)CC1 (stereo not given) | 539 |
| CCCC(NC(=O)c1ccccc1)C(=O)N1CCC(c2ccc(Cl)cc2)CC1 (racemic) | 120 |
| CCCC(NC(=O)c1ccccc1C)C(=O)N1CCC(c2ccc(Cl)cc2)CC1 (racemic) | 152 |

Second part, the compound after the results:

| IC50 [nM] | SMILES |
| --- | --- |
| 13 | CC(C)[C@@H](NC(=O)Cc1ccccc1F)C(=O)N1CCC(c2ccc(Cl)cc2)CC1 |
| 18 | CC(C)[C@@H](NC(=O)c1nc2ccccc2s1)C(=O)N1CCC(c2ccc(Cl)cc2)CC1 |
| 58 | CC(C)[C@@H](NC(=O)c1cc2ccccc2s1)C(=O)N1CCC(c2ccc(Cl)cc2)CC1 |
| 45 | CC[C@@H](C)[C@@H](NC(=O)c1ccccc1)C(=O)N1CCC(c2ccc(Cl)cc2)CC1 |
| 30 | CC(C)[C@@H](NC(=O)Cc1ccccc1)C(=O)N1CCC(c2ccc(Cl)cc2)CC1 |
| 40 | CC(C)[C@@H](NC(=O)CCc1ccccc1)C(=O)N1CCC(c2ccc(Cl)cc2)CC1 |
| 24 | CC(C)[C@@H](NC(=O)c1cccc(F)c1)C(=O)N1CCC(c2ccc(Cl)cc2)CC1 |
| 118 | CC(C)[C@@H](NC(=O)c1ccc(F)cc1)C(=O)N1CCC(c2ccc(Cl)cc2)CC1 |
| 14 | CC(C)[C@@H](NC(=O)c1ccc(F)c(F)c1)C(=O)N1CCC(c2ccc(Cl)cc2)CC1 |
| 32 | Cc1ccccc1C(=O)N[C@@H](C(=O)N1CCC(c2ccc(Cl)cc2)CC1)C(C)C |
| 25 | Cc1ccc(C(=O)N[C@@H](C(=O)N2CCC(c3ccc(Cl)cc3)CC2)C(C)C)cc1 |
| 80 | CC(C)C(NC(=O)c1ccc2ccccc2c1)C(=O)N1CCC(c2ccc(Cl)cc2)CC1 (stereo not given) |
| 40 | CC(C)C(NC(=O)Cc1ccccc1)C(=O)N1CCC(c2ccc(Cl)cc2)CC1 (stereo not given) |
| 35 | CC(C)C(NC(=O)CCc1ccccc1)C(=O)N1CCC(c2ccc(Cl)cc2)CC1 (stereo not given) |
| 1080 | CC(C)C(NC(=O)OCc1ccccc1)C(=O)N1CCC(c2ccc(Cl)cc2)CC1 (stereo not given) |
| 616 | CC(C)[C@@H](NC(=O)Nc1ccccc1)C(=O)N1CCC(c2ccc(Cl)cc2)CC1 |
| 180 | CC(C)[C@@H](NC(=O)NCc1ccccc1)C(=O)N1CCC(c2ccc(Cl)cc2)CC1 |
| 14900 | CC(C)[C@H](NC(=O)c1ccccc1)C(=O)N1CCC(c2ccc(Cl)cc2)CC1 |
| 423 | CC(C)C(NC(=O)c1ccccc1)C(=O)N1CCC(c2ccc(F)cc2)CC1 (stereo not given) |
| 55 | CC(C)C(NC(=O)c1ccccc1)C(=O)N1CCC(c2ccc(Cl)cc2)CC1 (stereo not given) |
| 36 | Cc1ccccc1C(=O)NC(C(=O)N1CCC(c2ccc(Cl)cc2)CC1)C(C)C (stereo not given) |
| 191 | CCCC(NC(=O)c1ccc2ccccc2c1)C(=O)N1CCC(c2ccc(Cl)cc2)CC1 (racemic) |
